Assay results: ChEMBL document CHEMBL1821649, “Synthesis, characterization of some benzazoles bearing pyridine moiety: search for novel anticancer agents” (2011)

Assays:
Assay type in all cases: functional
HCT-15 = assay: Antitumor activity against human HCT15 cells after 48 hrs by SRB assay; settings: HCT-15, 48 h
Outline: (§1)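 NCI-60 human tumour cell panel run under the National Cancer Institute Drug Evaluation Branch protocol. Compounds passing a single-dose prescreen were retested on all lines at five 10-fold dilutions. Growth was expressed as percent growth of treated cells. Response parameters were GI50 (molar concentration giving 50% growth inhibition), TGI (total growth inhibition) and LC50 (median lethal concentration).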

DU-145 = assay: Antitumor activity against human DU145 cells after 48 hrs by SRB assay; settings: DU-145, 48 h; outline: as §1
EKVX = assay: Antitumor activity against human EKVX cells after 48 hrs by SRB assay; outline: as §1
MDA-MB-468 = assay: Antitumor activity against human MDA-MB-468 cells after 48 hrs by SRB assay; settings: MDA-MB-468, 48 h; outline: as §1
SK-OV-3 = assay: Antitumor activity against human SKOV3 cells after 48 hrs by SRB assay; settings: SK-OV-3, 48 h; outline: as §1
OVCAR-8 = assay: Antitumor activity against human OVCAR8 cells after 48 hrs by SRB assay; settings: OVCAR-8, 48 h; outline: as §1
[1] = Antitumor activity against human Hs 578T cells after 48 hrs by SRB assay; outline: as §1
SW-620 = assay: Antitumor activity against human SW620 cells after 48 hrs by SRB assay; settings: SW-620, 48 h
Outline: (§2)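 NCI-60 human cancer cell line panel run under the NCI Drug Evaluation Branch protocol. Compounds were first screened at a single dose. Those meeting preset inhibition thresholds were retested at five 10-fold dilutions. Output was percent growth of treated cells, given as % growth inhibition. GI50, TGI and LC50 values were derived from the five-dose data.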

TK-10 = assay: Antitumor activity against human TK10 cells after 48 hrs by SRB assay; settings: TK-10, 48 h; outline: as §2
SR = assay: Antitumor activity against human SR cells after 48 hrs by SRB assay; outline: as §1
MOLT-4 = assay: Antitumor activity against human MOLT4 cells after 48 hrs by SRB assay; settings: MOLT-4, 48 h; outline: as §1
UACC-257 = assay: Antitumor activity against human UACC257 cells after 48 hrs by SRB assay; settings: UACC-257, 48 h; outline: as §2
SNB-75 = assay: Antitumor activity against human SNB75 cells after 48 hrs by SRB assay; settings: SNB-75, 48 h; outline: as §1
COLO 205 = assay: Antitumor activity against human COLO205 cells after 48 hrs by SRB assay; settings: COLO 205, 48 h; outline: as §1
RXF 393 = assay: Antitumor activity against human RXF393 cells after 48 hrs by SRB assay; settings: RXF 393, 48 h; outline: as §1
NCI-H226 = assay: Antitumor activity against human NCI-H226 cells after 48 hrs by SRB assay; settings: NCI-H226, 48 h; outline: as §1
SK-MEL-2 = assay: Antitumor activity against human SK-MEL-2 cells after 48 hrs by SRB assay; settings: SK-MEL-2, 48 h; outline: as §1
OVCAR-5 = assay: Antitumor activity against human OVCAR5 cells after 48 hrs by SRB assay; settings: OVCAR-5, 48 h; outline: as §1
CAKI-1 = assay: Antitumor activity against human Caki1 cells after 48 hrs by SRB assay; settings: CAKI-1, 48 h; outline: as §1
HCC 2998 = assay: Antitumor activity against human HCC2998 cells after 48 hrs by SRB assay; settings: HCC 2998, 48 h; outline: as §1
NCI-H460 = assay: Antitumor activity against human NCI-H460 cells after 48 hrs by SRB assay; settings: NCI-H460, 48 h; outline: as §1
Malme-3M = assay: Antitumor activity against human MALME-3M cells after 48 hrs by SRB assay; outline: as §1
HCT-116 = assay: Antitumor activity against human HCT116 cells after 48 hrs by SRB assay; settings: HCT-116, 48 h; outline: as §1
SN12C = assay: Antitumor activity against human SN12C cells after 48 hrs by SRB assay; outline: as §1
KM12 = assay: Antitumor activity against human KM12 cells after 48 hrs by SRB assay; settings: KM12, 48 h; outline: as §1
OVCAR-3 = assay: Antitumor activity against human OVCAR3 cells after 48 hrs by SRB assay; settings: OVCAR-3, 48 h; outline: as §1
CCRF-CEM = assay: Antitumor activity against human CCRF-CEM cells after 48 hrs by SRB assay; outline: as §1
SF-539 = assay: Antitumor activity against human SF539 cells after 48 hrs by SRB assay; settings: SF-539, 48 h; outline: as §1
NCI-H522 = assay: Antitumor activity against human NCI-H522 cells after 48 hrs by SRB assay; settings: NCI-H522, 48 h; outline: as §1
UACC-62 = assay: Antitumor activity against human UACC62 cells after 48 hrs by SRB assay; settings: UACC-62, 48 h; outline: as §2
SF-295 = assay: Antitumor activity against human SF295 cells after 48 hrs by SRB assay; settings: SF-295, 48 h; outline: as §1
[2] = read-out: LC50 (the source's name)

Cc1cc2nc(-c3c(N)ncc(C#N)c3-c3ccc(Cl)cc3)[nH]c2cc1C
GI50 (HCT-15): 30.6 µM
TGI (HCT-15): > 100 µM
CC50 (HCT-15; [2]): > 100 µM
GI50 (DU-145): 5.68 µM
TGI (DU-145): 27.1 µM
CC50 (DU-145; [2]): 93.1 µM
GI50 (EKVX): 14.4 µM
TGI (EKVX): 76.7 µM
CC50 (EKVX; [2]): > 100 µM
GI50 (MDA-MB-468): 12.4 µM
TGI (MDA-MB-468): 51.5 µM
CC50 (MDA-MB-468; [2]): > 100 µM
GI50 (SK-OV-3): 11.9 µM
LC50 (SK-OV-3): 65.1 µM
TGI (SK-OV-3): 27.9 µM
GI50 (OVCAR-8): 4.53 µM
LC50 (median lethal concentration) (OVCAR-8): > 100 µM
TGI (OVCAR-8): 29.6 µM
GI50 [1]: 12 µM
TGI [1]: > 100 µM
CC50 [1, 2]: > 100 µM
GI50 (SW-620): 32.4 µM
TGI (SW-620): > 100 µM
CC50 (SW-620; [2]): > 100 µM
GI50 (TK-10): 4.67 µM
TGI (TK-10): 21.3 µM
CC50 (TK-10; [2]): 69.5 µM
GI50 (SR): 28.7 µM
LC50 (median lethal concentration) (SR): > 100 µM
TGI (SR): > 100 µM
GI50 (MOLT-4): 100 µM
LC50 (MOLT-4): > 100 µM
TGI (MOLT-4): > 100 µM
GI50 (UACC-257): 11.4 µM
LC50 (UACC-257): > 100 µM
TGI (UACC-257): 82.6 µM
GI50 (SNB-75): 12.9 µM
LC50 (SNB-75): 81.3 µM
TGI (SNB-75): 32.4 µM
GI50 (COLO 205): 6.24 µM
LC50 (COLO 205): > 100 µM
TGI (COLO 205): 83.4 µM
GI50 (RXF 393): 3.18 µM
TGI (RXF 393): 13.7 µM
CC50 (RXF 393; [2]): 42.6 µM
GI50 (NCI-H226): 15 µM
TGI (NCI-H226): 46.3 µM
CC50 (NCI-H226; [2]): 100 µM
GI50 (SK-MEL-2): 20.4 µM
LC50 (median lethal concentration) (SK-MEL-2): > 100 µM
TGI (SK-MEL-2): > 100 µM
GI50 (OVCAR-5): 14.7 µM
TGI (OVCAR-5): > 100 µM
CC50 (OVCAR-5; [2]): > 100 µM
GI50 (CAKI-1): 12.1 µM
TGI (CAKI-1): > 100 µM
CC50 (CAKI-1; [2]): > 100 µM
GI50 (HCC 2998): 20.9 µM
TGI (HCC 2998): > 100 µM
CC50 (HCC 2998; [2]): > 100 µM
GI50 (NCI-H460): 3.04 µM
LC50 (median lethal concentration) (NCI-H460): > 100 µM
TGI (NCI-H460): > 100 µM
GI50 (Malme-3M): 14.5 µM
LC50 (Malme-3M): > 100 µM
TGI (Malme-3M): 78.8 µM
GI50 (HCT-116): 3.47 µM
TGI (HCT-116): 19.7 µM
CC50 (HCT-116; [2]): 66.3 µM
GI50 (SN12C): 31 µM
TGI (SN12C): > 100 µM
CC50 (SN12C; [2]): > 100 µM
GI50 (KM12): 14.8 µM
TGI (KM12): > 100 µM
CC50 (KM12; [2]): > 100 µM
GI50 (OVCAR-3): 13.9 µM
TGI (OVCAR-3): 76 µM
CC50 (OVCAR-3; [2]): > 100 µM
GI50 (CCRF-CEM): 24.6 µM
LC50 (CCRF-CEM): > 100 µM
TGI (CCRF-CEM): > 100 µM
GI50 (SF-539): 2.07 µM
TGI (SF-539): 5.78 µM
CC50 (SF-539; [2]): 27 µM
GI50 (NCI-H522): 4.07 µM
LC50 (NCI-H522): 96.5 µM
TGI (NCI-H522): 27.9 µM
GI50 (UACC-62): 11 µM
LC50 (UACC-62): > 100 µM
TGI (UACC-62): 53.2 µM
GI50 (SF-295): 10 µM
TGI (SF-295): 27.5 µM
CC50 (SF-295; [2]): 75.6 µM
